Reference: ChEMBL document CHEMBL1777679, “Discovery and optimization of pyrazoline compounds as B-Raf inhibitors” (Bioorg Med Chem Lett, 2010)
Values after ≈ are worked out from the molar mass of the structure shown.

Columns and labels:
[1] = biological target: T1, Serine/threonine-protein kinase B-raf (Homo sapiens, UniProt P15056, V600E); experiment: Inhibition of B-Raf V600E mutant-mediated pERK phosphorylation in human A375 cells after 3 hrs by whole cell ELISA assay; format: cell-based, A-375
T1 sequence (P15056 2-766 V600E limits assumed): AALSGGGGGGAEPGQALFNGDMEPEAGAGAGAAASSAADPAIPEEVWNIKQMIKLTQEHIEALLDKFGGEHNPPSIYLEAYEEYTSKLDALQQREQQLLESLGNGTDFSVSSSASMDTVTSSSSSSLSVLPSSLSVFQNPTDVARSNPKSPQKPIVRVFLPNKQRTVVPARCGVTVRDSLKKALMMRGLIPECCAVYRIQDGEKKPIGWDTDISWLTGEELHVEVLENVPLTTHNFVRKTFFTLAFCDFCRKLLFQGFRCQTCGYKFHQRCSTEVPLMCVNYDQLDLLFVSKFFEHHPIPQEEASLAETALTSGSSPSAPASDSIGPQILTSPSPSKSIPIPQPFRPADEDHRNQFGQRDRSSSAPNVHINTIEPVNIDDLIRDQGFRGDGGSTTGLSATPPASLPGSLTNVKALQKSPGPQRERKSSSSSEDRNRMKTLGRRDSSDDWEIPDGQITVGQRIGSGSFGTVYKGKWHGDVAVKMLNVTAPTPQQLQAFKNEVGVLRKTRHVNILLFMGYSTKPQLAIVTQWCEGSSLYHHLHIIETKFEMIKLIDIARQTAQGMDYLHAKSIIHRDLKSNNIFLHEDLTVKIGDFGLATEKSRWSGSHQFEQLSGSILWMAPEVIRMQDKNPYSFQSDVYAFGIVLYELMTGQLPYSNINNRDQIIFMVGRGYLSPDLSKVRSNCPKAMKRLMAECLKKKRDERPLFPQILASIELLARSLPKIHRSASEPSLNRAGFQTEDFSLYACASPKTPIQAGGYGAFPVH
In short: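 A375 human melanoma cells (B-Raf V600E) were seeded overnight and exposed to inhibitor for 3 h. Cells were then fixed, permeabilized and blocked overnight. Detection used anti-phospho-ERK antibody for 1 h, then an HRP conjugate, with tetramethylbenzidine read at OD 650 nm.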

[2] = biological target: T1, Serine/threonine-protein kinase B-raf; experiment: Inhibition of B-Raf V600E mutant after 3 hrs
[3] = biological target: T1, Serine/threonine-protein kinase B-raf; experiment: Inhibition of B-Raf V600E mutant after 2 hrs; conditions: in the assay text read “after 3 hrs” for “after 2 hrs”
In short: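 Raf kinase activity measured with a biotinylated peptide substrate at 30 °C for 3 h. After the stop step, the mixture was incubated 2 h on a streptavidin-coated flashplate and counts were read by scintillation.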

[4] = Clearance in Sprague-Dawley rat at 0.5 to 1 mg/kg, iv and 10 mg/kg, po; format: ADME, organism-based; conditions: in vivo
In short: (§1)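 Male SD rats dosed intravenously at 0.5 mg/kg or 1 mg/kg, or orally at 10 mg/kg. Plasma exposure, clearance and oral bioavailability derived from plasma levels.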

[5] = AUC in Sprague-Dawley rat at 0.5 to 1 mg/kg, iv and 10 mg/kg, po; format: ADME, organism-based; conditions: plasma; in short: as §1
[6] = Bioavailability in Sprague-Dawley rat at 0.5 to 1 mg/kg, iv and 10 mg/kg, po; format: ADME, organism-based; conditions: in vivo; in short: as §1
[7] = Aqueous solubility of the compound in 50 mM of potassium phosphate buffer at pH 6.8 by turbidimetric method; format: physicochemical
In short: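 Turbidimetric kinetic solubility in 50 mM potassium phosphate buffer, pH 6.8.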

[8] = biological target: Serine/threonine-protein kinase B-raf (Homo sapiens, UniProt P15056); experiment: Inhibition of B-Raf
Sequence of Serine/threonine-protein kinase B-raf (Homo sapiens, UniProt P15056) (P15056 whole entry): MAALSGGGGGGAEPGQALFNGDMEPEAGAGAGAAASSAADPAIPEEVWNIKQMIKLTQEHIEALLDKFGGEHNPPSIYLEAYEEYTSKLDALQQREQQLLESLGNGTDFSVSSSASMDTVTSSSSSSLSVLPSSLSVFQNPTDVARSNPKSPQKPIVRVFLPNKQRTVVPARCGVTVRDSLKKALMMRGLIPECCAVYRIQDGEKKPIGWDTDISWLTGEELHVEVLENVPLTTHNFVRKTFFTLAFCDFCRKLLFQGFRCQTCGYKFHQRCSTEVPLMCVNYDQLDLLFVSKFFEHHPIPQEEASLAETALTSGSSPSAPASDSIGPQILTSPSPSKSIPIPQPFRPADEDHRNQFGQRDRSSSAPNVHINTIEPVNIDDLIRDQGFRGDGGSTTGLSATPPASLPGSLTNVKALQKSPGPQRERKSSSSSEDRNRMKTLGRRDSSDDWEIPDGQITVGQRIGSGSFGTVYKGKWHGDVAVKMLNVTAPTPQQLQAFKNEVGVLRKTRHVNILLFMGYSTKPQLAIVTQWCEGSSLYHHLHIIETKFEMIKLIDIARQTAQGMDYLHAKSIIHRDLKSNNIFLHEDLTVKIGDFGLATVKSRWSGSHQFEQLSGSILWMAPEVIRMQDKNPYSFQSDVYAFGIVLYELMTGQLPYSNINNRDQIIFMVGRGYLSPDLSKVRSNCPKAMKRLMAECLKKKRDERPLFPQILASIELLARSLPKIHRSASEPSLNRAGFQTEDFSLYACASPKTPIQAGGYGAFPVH
In short: (§2)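 Raf kinase reaction with biotinylated peptide substrate run 3 h at 30 °C. After a stop step, the mixture is held 2 h on streptavidin-coated flashplates to capture the substrate, and the plates are read by scintillation counting.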

[9] = biological target: RAF proto-oncogene serine/threonine-protein kinase (Homo sapiens, UniProt P04049); experiment: Inhibition of C-Raf
Sequence of RAF proto-oncogene serine/threonine-protein kinase (P04049 whole entry): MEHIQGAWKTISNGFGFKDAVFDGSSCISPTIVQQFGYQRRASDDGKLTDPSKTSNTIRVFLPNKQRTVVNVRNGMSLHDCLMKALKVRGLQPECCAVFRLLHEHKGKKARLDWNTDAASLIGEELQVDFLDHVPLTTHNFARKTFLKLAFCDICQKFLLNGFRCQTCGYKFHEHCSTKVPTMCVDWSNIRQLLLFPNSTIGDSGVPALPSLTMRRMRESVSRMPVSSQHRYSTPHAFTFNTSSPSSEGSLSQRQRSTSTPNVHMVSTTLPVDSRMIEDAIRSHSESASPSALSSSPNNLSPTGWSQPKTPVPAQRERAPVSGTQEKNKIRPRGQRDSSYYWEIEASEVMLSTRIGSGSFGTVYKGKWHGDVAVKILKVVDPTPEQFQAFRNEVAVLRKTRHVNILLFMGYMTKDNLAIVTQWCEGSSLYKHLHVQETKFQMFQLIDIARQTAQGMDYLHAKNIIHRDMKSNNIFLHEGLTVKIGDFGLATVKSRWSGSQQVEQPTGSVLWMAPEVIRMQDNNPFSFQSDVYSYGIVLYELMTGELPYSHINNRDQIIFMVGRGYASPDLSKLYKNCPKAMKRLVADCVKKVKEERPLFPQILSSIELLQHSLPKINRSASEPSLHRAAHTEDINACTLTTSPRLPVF

[10] = biological target: T1, Serine/threonine-protein kinase B-raf; experiment: Inhibition of B-Raf V600E mutant; in short: as §2

SMILES	IC50 [1] [nM]	IC50 [3] [nM]	further results
NCc1ccccc1-c1ccc(C(=O)N2N=C(c3cncc(F)c3)CC2c2ccccc2O)s1 (racemic)	180	–	IC50 [2]: 21 nM
Cc1ccccc1-c1ccc(C(=O)N2N=C(c3cccnc3)CC2c2ccccc2O)s1 (racemic)	1500	79	–
O=C(c1ccc(-c2ccc3c(c2)CCNC3)s1)N1N=C(c2cccnc2)CC1c1ccccc1O (racemic)	21	5	–
Nc1cncc(C2=NN(C(=O)c3ccc(-c4ccccn4)s3)C(c3ccccc3O)C2)c1 (racemic)	31	3	–
O=C(c1ccc(-c2ccc3c(c2)CNC3)s1)N1N=C(c2cncc(CO)c2)CC1c1c(O)cccc1F (racemic)	120	3	–
O=C(c1ccc(-c2cccc3c2CCNC3)s1)N1N=C(c2cccnc2)CC1c1c(O)cccc1F (racemic)	180	–	clearance [4]: 11.7 mL/min/kg; AUC [5]: 26 µM·h; bioavailability [6]: 89%
NCc1ccccc1-c1ccc(C(=O)N2N=C(c3cccnc3)CC2c2ccccc2O)s1 (racemic)	270	10	clearance [4]: 65 mL/min/kg; AUC [5]: 4.9 µM·h; bioavailability [6]: 76%
O=C(c1ccc(-c2ccccn2)s1)N1N=C(c2cccnc2)CC1c1ccc(F)cc1O (racemic)	1400	11	–
O=C(c1ccc(-c2ccccn2)s1)N1N=C(c2cccnc2)CC1c1ccccc1O (single isomer, unassigned; enantiomer 1)	280	–	–
O=C(c1ccc(-c2ccccn2)s1)N1N=C(c2cccnc2)CC1c1ccccc1 (racemic)	–	799	–
NCc1ccccc1-c1ccc(C(=O)N2N=C(c3cncc(N)c3)CC2c2c(O)cccc2F)s1 (racemic)	56	4	–
O=C(c1ccc(-c2ccccn2)s1)N1N=C(c2cccnc2)CC1c1cccc(F)c1O (racemic)	1400	13	–
NCc1cccc(-c2ccc(C(=O)N3N=C(c4cccnc4)CC3c3ccccc3O)s2)c1 (racemic)	390	6	–
CC(=O)Nc1cncc(C2=NN(C(=O)c3ccc(-c4ccccn4)s3)C(c3ccccc3O)C2)c1 (racemic)	63	3	–
O=C(c1ccc(-c2ccc3c(c2)CNC3)s1)N1N=C(c2cccnc2)CC1c1ccccc1O (racemic)	19	4	clearance [4]: 58.3 mL/min/kg; AUC [5]: 0.89 µM·h; bioavailability [6]: 14%
O=C(c1ccc(-c2ccccn2)s1)N1N=C(c2cccnc2)CC1c1cc(F)ccc1O (racemic)	680	7	–
O=C(c1ccc(-c2ccc(CO)cc2)s1)N1N=C(c2cccnc2)CC1c1ccccc1O (racemic)	140	5	–
O=C(c1ccc(-c2ccc3c(c2)CNCC3)s1)N1N=C(c2cccnc2)CC1c1c(O)cccc1F (racemic)	21	3	–
O=C(c1ccc(-c2ccccn2)s1)N1N=C(c2cccnc2)CC1c1cccc(O)c1 (racemic)	> 25000	670	–

SMILES	IC50 [1] [nM]	IC50 [3] [nM]	further results
O=C(c1ccc(-c2cccc(CN3CCCC3)c2)s1)N1N=C(c2cccnc2)CC1c1ccccc1O (racemic)	110	6	–
Cn1cc(-c2ccc(C(=O)N3N=C(c4cccnc4)CC3c3c(O)cccc3F)s2)cn1 (racemic)	55	3	–
O=C(c1ccc(-c2ccc3c(c2)CNCC3)s1)N1N=C(c2cccnc2)CC1c1ccccc1O (racemic)	25	4	–
NCc1ccccc1-c1ccc(C(=O)N2N=C(c3cccnc3)CC2c2c(O)cccc2F)s1 (racemic)	85	7	clearance [4]: 26.7 mL/min/kg; AUC [5]: 11 µM·h; bioavailability [6]: 85%
O=C(c1ccc(-c2ccc3c(c2)CCNC3)s1)N1N=C(c2cccnc2)CC1c1c(O)cccc1F (racemic)	34	3	–
O=C(c1ccc(-c2ccc3c(c2)CNC3)s1)N1N=C(c2cccnc2)CC1c1c(O)cccc1F (racemic)	60	–	clearance [4]: 15 mL/min/kg; AUC [5]: 8.4 µM·h; bioavailability [6]: 37%; IC50 [2]: 2 nM
O=C(c1ccc(-c2ccccn2)s1)N1N=C(c2cccnc2)CC1c1ccccc1O (racemic)	180	–	solubility kinetic [7]: 5.8 µg/mL (≈ 13.6 µM); IC50 [8]: 17 nM; IC50 [9]: 27 nM; IC50 [10]: 23 nM; IC50 [2]: 23 nM
Nc1cncc(C2=NN(C(=O)c3ccc(-c4ccccn4)s3)C(c3c(O)cccc3F)C2)c1 (racemic)	18	3	–
O=C(c1ccc(-c2cccc(CN3CCCC3)c2)s1)N1N=C(c2cccnc2)CC1c1c(O)cccc1F (racemic)	41	8	–
O=C(c1ccco1)N1N=C(c2cccnc2)CC1c1ccccc1O (racemic)	1800	–	IC50 [2]: 200 nM
O=C(c1ccc(-c2ccccn2)s1)N1N=C(c2cncc(CO)c2)CC1c1ccccc1O (racemic)	39	3	–
NCc1ccc(-c2ccc(C(=O)N3N=C(c4cccnc4)CC3c3c(O)cccc3F)s2)cc1 (racemic)	37	3	–
NCc1ccc(-c2ccc(C(=O)N3N=C(c4cccnc4)CC3c3ccccc3O)s2)cc1 (racemic)	82	5	–
Cn1cc(-c2ccc(C(=O)N3N=C(c4cccnc4)CC3c3ccccc3O)s2)cn1 (racemic)	89	9	–
NCc1ccccc1-c1ccc(C(=O)N2N=C(c3cncc(N)c3)CC2c2ccccc2O)s1 (racemic)	64	7	–
O=C(c1ccc(-c2ccccn2)s1)N1N=C(c2cccnc2)CC1c1c(O)cccc1F (racemic)	80	5	–
Cc1nc(-c2ccc(C(=O)N3N=C(c4cccnc4)CC3c3ccccc3O)s2)cs1 (racemic)	210	7	–
O=C(c1ccc(-c2ccccn2)s1)N1N=C(c2cccnc2)CC1c1ccccc1O (single isomer, unassigned; enantiomer 2)	14000	–	–
